For assay [1], the system named is Mus musculus. The assay can be described thus: Compound was evaluated for the antimalarial activity against Plasmodium berghei in mice (Mus musculus) at the dose 160 (mg/kg) administered subcutaneously; (A) active. The format is functional. In short, it runs like this:
(§1)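 P. berghei-infected mice, five per dose group; one subcutaneous dose given 72 h after infection. Read-out is the increase in mean survival time over infected controls, counted as active when the increase is at least 100%. Cures are mice alive out of five at 60 days post-infection. Testing was done at Rane Laboratories, University of Miami.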

The test system of assay [2] is Mus musculus. The assay can be described thus: Compound was evaluated for the antimalarial activity against Plasmodium berghei in mice (Mus musculus) at the dose 40 (mg/kg) administered subcutaneously. The format is functional. In short, it runs like this:
as §1

Assay [3] deals with Mus musculus. The assay can be described thus: Compound was evaluated for the antimalarial activity against Plasmodium berghei in mice (Mus musculus) at the dose 320 (mg/kg) administered subcutaneously; (A) active. The format is functional. In short, it runs like this: as §1
Assay [4] deals with Mus musculus. The assay can be described thus: Compound was evaluated for the antimalarial activity against Plasmodium berghei in mice (Mus musculus) at the dose 640 (mg/kg) administered subcutaneously; (C) is the number of mice (Mus musculus) surviving out of five at 60 days post-infection. The format is functional. An outline of the steps: as §1
The test system of assay [5] is Mus musculus. In words: (§2) Compound was evaluated for the antimalarial activity against Plasmodium berghei in mice (Mus musculus) at the dose 80 (mg/kg) administered subcutaneously. The format is functional. An outline of the steps: as §1
Assay [6] has as its system Mus musculus. In words: Compound was evaluated for the antimalarial activity against Plasmodium berghei in mice (Mus musculus) at the dose 20 (mg/kg) administered subcutaneously. The format is functional. In short, it runs like this:
as §1

The test system of assay [7] is Mus musculus. In words: Compound was evaluated for the antimalarial activity against Plasmodium berghei in mice (Mus musculus) at the dose 80 (mg/kg) administered subcutaneously; IA is defined as inactive. The format is functional, organism-based.
Assay [8] has as its system Mus musculus. In words: Compound was evaluated for the antimalarial activity against Plasmodium berghei in mice (Mus musculus) at the dose 80 (mg/kg) administered subcutaneously; (C) is the number of mice (Mus musculus) surviving out of five at 60 days post-infection. The format is functional. In short, it runs like this: as §1
The test system of assay [9] is Mus musculus. The assay can be described thus: Compound was evaluated for the antimalarial activity against Plasmodium berghei in mice (Mus musculus) at the dose 40 (mg/kg) administered subcutaneously; (A) active. The format is functional. An outline of the steps: as §1
The subject of assay [10] is Mus musculus. The assay can be described thus: Compound was evaluated for the antimalarial activity against Plasmodium berghei in mice (Mus musculus) at the dose 160 (mg/kg) administered subcutaneously; (C) is the number of mice (Mus musculus) surviving out of five at 60 days post-infection. The format is functional. In short, it runs like this: as §1
Assay [11] concerns Mus musculus. In words: Compound was evaluated for the antimalarial activity against Plasmodium berghei in mice (Mus musculus) at the dose 320 (mg/kg) administered subcutaneously; (C) is the number of mice (Mus musculus) surviving out of five at 60 days post-infection. The format is functional. An outline of the steps:
as §1

For assay [12], the system named is Mus musculus. The assay can be described thus: Compound was evaluated for the antimalarial activity against Plasmodium berghei in mice (Mus musculus) at the dose 20 (mg/kg) administered subcutaneously; (A) active. The format is functional. In short, it runs like this: as §1
Assay [13] concerns Mus musculus. The assay can be described thus: Compound was evaluated for the antimalarial activity against Plasmodium berghei in mice (Mus musculus) at the dose 40 (mg/kg) administered subcutaneously; (C) is the number of mice (Mus musculus) surviving out of five at 60 days post-infection. The format is functional. An outline of the steps:
as §1

In assay [14] the test system is Mus musculus. The assay can be described thus: Compound was evaluated for the antimalarial activity against Plasmodium berghei in mice (Mus musculus) at the dose 80 (mg/kg) administered subcutaneous; (A) active. The format is functional. In short, it runs like this: as §1
Assay [15] deals with Mus musculus. The assay is described as §2. The format is functional. The source holds these as a separate data set.

Activity calls are given as the source filed them.

With `CCCCN(CCCC)CC(O)c1cc(-c2ccc(Cl)cc2)cc(-c2ccc(Cl)cc2)c1` (stereo unspecified), the “Delta MST” value in assay [1] is 9.7 days; in assay [2], 0.5 days; in assay [3], 13.9 days; in assay [5], 4.1 days; in assay [6], 0.3 days. The compound further showed a No. of cures in assay [4] of 5.

Regarding `CCCCNCC(O)c1cc(/C=C/c2ccc(C(F)(F)F)cc2)cc(/C=C/c2ccc(C(F)(F)F)cc2)c1` (stereo unspecified), the “Delta MST” value in assay [7] is “inactive”.

For the compound `CCCCN(CCCC)CC(O)c1cc(-c2ccc(Cl)cc2)nc(-c2ccc(Cl)cc2)c1` (stereo unspecified), the No. of cures in [8] turned out to be 3; in [10], 3; in assay [11], 4; in assay [4] it was 5. Further, the “Delta MST” value was 15.7 days in [9] and 2.3 days in assay [6].

`CCCCNCC(O)c1cc(-c2ccc(Cl)cc2)nc(-c2ccc(Cl)cc2)c1` (stereo unspecified): the No. of cures stood at 2 in [8]; 3 in [10]; 5 in assay [11]; 5 in [4]; 1 in assay [13]. Further, the “Delta MST” value in [12] came out at 10.8 days.

Turning to `CCCCN(CCCC)CC(O)c1cc(/C=C/c2ccc(C(F)(F)F)cc2)cc(/C=C/c2ccc(C(F)(F)F)cc2)c1` (stereo unspecified), the “Delta MST” value in [2] is 0.5 days; in [14], 8.1 days; in [6], 0.5 days. The No. of cures in assay [10] and in assay [11] was 5 each time.

With `CCCCNCC(O)c1cc(-c2ccc(Cl)cc2)cc(-c2ccc(Cl)cc2)c1` (stereo unspecified), the values for the No. of cures in [8], in assay [10] and in assay [11] were 3, 5 and 5, respectively. In addition, the “Delta MST” value in assay [2] was 1.3 days; in [6], 0.5 days.

With `CCCCNCC(O)c1cc(/C=C/c2ccc(C(F)(F)F)cc2)nc(/C=C/c2ccc(C(F)(F)F)cc2)c1` (stereo unspecified), the “Delta MST” value in [7] is “inactive”.

On to `CCCCN(CCCC)CC(O)c1cc(/C=C/c2ccc(C(F)(F)F)cc2)nc(/C=C/c2ccc(C(F)(F)F)cc2)c1` (stereo unspecified), for which the “Delta MST” value in [2] was determined as 2.9 days; in assay [6], 0.2 days. For the same compound, the No. of cures in assay [10] stood at 5; in [11], 5; in assay [4], 5; in [15], 2.

The record behind these values is ChEMBL document CHEMBL1121554, “Antimalarials. 12. Preparation of carbon isosteres of selected 4-pyridinemethanols as suppressive antimalarials” (1980).
